The values below come from ChEMBL document CHEMBL4834471 (J Med Chem, 2021).

Active and inactive are the calls of the source. The calls are words filed in the database; no cut-off is given here.

Series [1] relates to Keratinocyte. Put plainly: Antiinflammatory activity in cytokine cocktail-induced reconstructed human epidermis model assessed as decrease in pH at 5 to 25 uM after 4 days. Particulars: dose 5-25 µM, time 4.0 day. Type of series: functional, cell-based. The method, boiled down: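 Reconstructed human epidermis exposed to compound and stressed with a cytokine cocktail for 4 days. Readouts: IL-8 in growth medium, H&E morphology, transepidermal water loss, stratum corneum permeability to Lucifer yellow with DAPI nuclear stain, and surface pH. n = 2–3 independent experiments.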

The test system of a further series is Monocyte. Description: Cytotoxicity against human monocytes assessed as reduction in LDH release at 1 to 10 uM after 2 to 24 hrs by CytoTox96 nonradioactive assay. Format: cell-based. To be noted: dose lower 1 µM, time lower 2 hrs, dose upper 10 µM, time upper 24 hrs. In short, it runs like this:
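Monocytes at 4 × 10^5/mL in monocyte medium treated 2 or 24 h at 37 °C, 5% CO2, with 0.1% DMSO vehicle. LDH release measured by CytoTox 96 kit, with Triton X-100 (0.8%) defining maximum release.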
For orientation: Release of lactate dehydrogenase indicates damage to the cell membrane.

Series [2] deals with Mus musculus. Put plainly: Antiinflammatory activity against ovalbumin-induced airway hyperreactivity in BALB/c mouse assessed as reduction in LTB4 and isomers level in lung tissue at 10 mg/kg, po pretreated with compound for 60 mins prior to ovalbumin stimulation on day 0 and 7 and […] by UPLC-MS/MS analysis. Format: functional, organism-based. In short, it runs like this: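 Mice gavaged with 10 mg/kg 60 min before ovalbumin sensitization on days 0 and 7. Lung tissue taken on […] and LTB4 plus its isomers quantified as pg/mg lung tissue; n = 5 mice; two-tailed unpaired t-test of log data.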

Series [3] deals with Mus musculus. Description: Antiinflammatory activity BALB/c mouse assessed as inhibition of carbachol-induced bronchial reactivity at 10 mg/kg, po administered on day 0 and 7 and measured upto 21 days. Format: functional, organism-based. Particulars: time day <=21.
The test system of series [4] is Mus musculus. Description: Antiinflammatory activity in zymosan-induced CD-1 mouse peritonitis model assessed as reduction in 5-LOX product level at 10 mg/kg, po preincubated with compound for 60 mins followed by zymosan addition and measured after 30 mins. Particulars: time 90.0 min. Type of series: functional, organism-based. In short, it runs like this:
(§1)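 Oral dosing at 10 mg/kg in zymosan peritonitis; mice killed 30 min after zymosan. Peritoneal exudate lipid mediators and fatty acids profiled by UPLC-MS/MS, with LTC4 measured by ELISA; results expressed as fold change versus vehicle.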

The next series deals with HepaRG. Description: Induction of CYP3A4 expression in human HepaRG cells at 0.1 to 10 uM incubated for 48 hrs by fluorescence based assay. Type of series: functional, cell-based. Particulars: dose 0.1-10 µM. In short, it runs like this:
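Differentiated HepaRG cells treated for 48 h; CYP3A4-expressing cells visualized by fluorescence imaging at 20× magnification; n = 3 independent experiments, with n = 9 for untreated cells.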

Series [5] has as its system Keratinocyte. Put plainly: Cytotoxicity against human Keratinocytes assessed as reduction in cell viability at 10 to 100 uM after 24 hrs by MTT assay. Particulars: dose 10-100 µM. Type of series: cell-based.
In series [6] the test system is Mus musculus. Description: Antiinflammatory activity in zymosan-induced CD-1 mouse peritonitis model assessed as reduction in LOX derived metabolites at 10 mg/kg, po preincubated with compound for 60 mins followed by zymosan addition and measured after 30 mins. To be noted: time 90.0 min. Type of series: functional, organism-based. In short, it runs like this:
as §1

Series [7] deals with Prostaglandin G/H synthase 1 (Homo sapiens) (UniProt P23219). Put plainly: Inhibition of COX-1 in human platelets assessed as reduction in 12-HHT formation at 10 uM using arachidonic acid as substrate preincubated for 5 mins followed by substrate addition and measured after 5 mins by RPL-HPLC method. Type of series: tissue-based. Particulars: Platelet, time 10.0 min.
Prostaglandin G/H synthase 1 (Homo sapiens), sequence (P23219 whole entry): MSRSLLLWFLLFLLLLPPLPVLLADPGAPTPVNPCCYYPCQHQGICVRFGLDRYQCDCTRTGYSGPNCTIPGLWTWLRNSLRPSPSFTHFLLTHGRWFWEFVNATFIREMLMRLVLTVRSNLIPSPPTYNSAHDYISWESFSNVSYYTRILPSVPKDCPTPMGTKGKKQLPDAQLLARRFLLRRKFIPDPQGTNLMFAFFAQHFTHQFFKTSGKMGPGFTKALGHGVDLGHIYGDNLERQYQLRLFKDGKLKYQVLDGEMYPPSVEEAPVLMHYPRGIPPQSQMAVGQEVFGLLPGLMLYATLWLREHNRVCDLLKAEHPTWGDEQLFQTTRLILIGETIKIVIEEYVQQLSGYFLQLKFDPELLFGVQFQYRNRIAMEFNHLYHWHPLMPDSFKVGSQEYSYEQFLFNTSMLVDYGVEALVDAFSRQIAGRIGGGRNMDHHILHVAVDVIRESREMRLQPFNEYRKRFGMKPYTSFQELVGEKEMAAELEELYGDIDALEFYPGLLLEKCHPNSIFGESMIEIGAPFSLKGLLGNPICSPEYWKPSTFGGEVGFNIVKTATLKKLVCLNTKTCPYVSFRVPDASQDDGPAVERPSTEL
Series [8] has as its system Mus musculus. Put plainly: Antiinflammatory activity in zymosan-induced CD-1 mouse peritonitis model assessed as increase in RvE3 levels at 10 mg/kg, po preincubated with compound for 60 mins followed by zymosan addition and measured after 30 mins by UPLC-MS/MS analysis. Format: functional, organism-based. To be noted: time 90.0 min. The method, boiled down:
as §1

Series [9] has as its target T1, Prostaglandin E synthase (Homo sapiens) (UniProt O14684).
T1 sequence (whole entry): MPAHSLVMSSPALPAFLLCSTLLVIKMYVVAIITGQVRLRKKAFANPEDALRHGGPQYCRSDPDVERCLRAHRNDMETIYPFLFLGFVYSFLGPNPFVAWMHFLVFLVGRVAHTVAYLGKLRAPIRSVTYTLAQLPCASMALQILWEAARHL
Put plainly: Inhibition of mPGES-1 activity in IL-1beta treated human A549 cells assessed as reduction in PGE2 formation at 10 uM using PGH2 as substrate preincubated for 15 mins followed by substrate addition and measured after 1 min. Format: cell-based. Particulars: time 16.0 min.

Series [10] addresses T2, Polyunsaturated fatty acid lipoxygenase ALOX15 (Homo sapiens) (UniProt P16050).
T2 sequence (whole entry): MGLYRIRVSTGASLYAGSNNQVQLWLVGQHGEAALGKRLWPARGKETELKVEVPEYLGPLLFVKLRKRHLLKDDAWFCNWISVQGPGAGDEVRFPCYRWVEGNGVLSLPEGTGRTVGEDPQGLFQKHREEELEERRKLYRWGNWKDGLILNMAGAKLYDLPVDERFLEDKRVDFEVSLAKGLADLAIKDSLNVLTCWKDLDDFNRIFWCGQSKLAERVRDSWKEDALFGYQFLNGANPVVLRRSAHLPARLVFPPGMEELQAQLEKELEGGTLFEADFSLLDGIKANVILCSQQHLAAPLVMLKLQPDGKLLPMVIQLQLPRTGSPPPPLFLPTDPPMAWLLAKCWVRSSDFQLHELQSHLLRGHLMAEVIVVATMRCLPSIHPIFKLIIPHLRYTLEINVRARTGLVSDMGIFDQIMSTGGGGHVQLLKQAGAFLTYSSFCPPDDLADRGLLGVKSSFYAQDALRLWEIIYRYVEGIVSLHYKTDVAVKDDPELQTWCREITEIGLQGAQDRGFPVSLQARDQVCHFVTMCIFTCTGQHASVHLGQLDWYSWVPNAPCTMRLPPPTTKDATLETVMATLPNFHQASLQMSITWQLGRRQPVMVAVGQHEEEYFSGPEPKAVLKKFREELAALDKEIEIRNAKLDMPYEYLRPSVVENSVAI
Description: Inhibition of 15-LOX in human PMNL assessed as reduction in 15-LOX product formation at 0.03 to 0.2 uM treated with AA and A23187 by RP-HPLC method. Format: tissue-based. To be noted: dose 0.03-0.2 µM.

On to `C/C(=C\CC/C(C)=C/CC[C@]1(C)CCc2c(C)c(O)c(C)c(C)c2O1)CCC=C(CO)CO`, for which the outcome with Keratinocyte [1], in the series on Mus musculus [2], in the series on Mus musculus [3], with Mus musculus [4], with Mus musculus [6] and in the series with Mus musculus [8] was Active. The Activity result is “Toxic” in the series with Monocyte and “Non-Toxic” in the series with Keratinocyte [5]. The result in the series with HepaRG was inactive. The inhibition entry in series [7] and in series [10] was “inactive” throughout. Moreover, the inhibition result in series [9] is “Active”.
